# Source: PubChem BioAssay (several laboratories)
# Cl transport mod: KCC2 (human) Cl- transport modulation; Q9H2X9; KCC2 cells, thallium flux FluoZin-2 fluorescence; B-score of Tl+ flux slope (higher = more flux/activation; lower = inhibition) at 10 µM; actives 2.2% (n = 190,000);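 active = thallium flux slope and its plate-corrected score both differing from the plate sample mean at a set confidence after two filtering rounds, in either direction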;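 also: slope of fluorescence scaled to starting intensity during 10 to 20 s after thallium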
# Lmaj promast: inhibitors of Leishmania major promastigote growth. Leishmania major promastigotes, resazurin fluorescence viability. inhibition, % at 10 µM. actives 9% (n = 200,000). AID 1063; in the data active = inhibition above about 50%;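 also: promastigotes grown with compound for 44 hours at 28 °C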
# Diaph inh CS: counter-screen for diaphorase-based assays: diaphorase inhibitors and chemical oxidizers; AID 1217; inhibition, % at 20 µM; actives 0.69% (n = 190,000); diaphorase resazurin-to-resorufin fluorescence, NADH, 16 min; bacterial (C. kluyveri) enzyme, not human;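 active = primary screen inhibition at 20 µM above a set limit, cut at about 50% in these data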
#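 controls = No-NADH positive control and DMSO neutral control | system = Clostridium kluyveri diaphorase enzyme | timing = reaction incubation of 16 min at room temperature | signal = resorufin fluorescence 544/590 nm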
# ROMK mod: modulates human ROMK potassium channel activity | P48048 | Tet-inducible ROMK, thallium flux fluorescence; actives lie on both sides | B-score at 10 µM | actives 2% (n = 130,000) | AID 1918;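 active = signal ratio slope over the read window, or its plate-corrected B-score, at least 3 SD from the plate mean, either direction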;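 also: B-score of the F/F0 ratio slope over 7 to 12 s after thallium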
# Target sequence (P48048 whole entry, looked up): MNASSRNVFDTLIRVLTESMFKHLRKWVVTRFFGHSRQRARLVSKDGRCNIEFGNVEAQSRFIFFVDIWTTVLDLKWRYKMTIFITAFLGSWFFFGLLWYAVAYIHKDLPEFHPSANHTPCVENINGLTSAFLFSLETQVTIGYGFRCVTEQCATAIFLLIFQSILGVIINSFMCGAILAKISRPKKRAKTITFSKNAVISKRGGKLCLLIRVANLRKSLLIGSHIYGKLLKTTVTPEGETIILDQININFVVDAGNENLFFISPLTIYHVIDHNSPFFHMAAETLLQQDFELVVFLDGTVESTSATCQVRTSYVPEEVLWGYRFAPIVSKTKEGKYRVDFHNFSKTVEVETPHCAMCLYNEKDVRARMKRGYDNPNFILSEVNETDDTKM
# WT yeast gro inh: growth inhibition of WT yeast, mitochondrial fusion screen; mitochondrial fusion phenotypic screen, WT strain; inhibition, % at 10 µM; actives 2.1% (n = 190,000); in the data active = inhibition above about 58%; tested in S. cerevisiae
# Diaphorase act: diaphorase activation or chemical reduction counter-screen | Diaphorase/resazurin coupled assay, resorufin fluorescence, 16 min; hits give high values; 1 = vehicle wells, 0 = NADH-free wells | activation factor at 20 µM | actives 0.005% (n = 190,000) | AID 1229;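 active = diaphorase activity raised at least twofold by the compound at 20 µM; inactive = activation factor below 2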
#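 test system = bacterial diaphorase enzyme (C. kluyveri) | quantity = enzyme 0.07 U/mL final | reagent = NADH substrate 0.114 mM plus resazurin dye 0.1 mM, final | incubation = 16 min enzyme reaction, ambient temperature | buffer or medium = HEPES pH 7.4 buffer with MgCl2 and Tween 20 | signal = fluorescence of resorufin, 544 nm excitation, 590 nm emission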
# Lmaj promast 1uM: blocks Leishmania major promastigote growth at 1 uM, repeat screen; actives 13% (n = 1,100); inhibition, % at 1 µM; L. major promastigote growth, resazurin fluorescence, 48 h; shares compounds with Lmaj promast;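 active = inhibition above about 50% in both repeat tests, limit read from the data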
# A number is an active result; . = inactive; / = no result shown. Shown are actives, neighbours in structure and some others; about 12% of the full set was active somewhere.
SMILES,Cl transport mod,Lmaj promast,Diaph inh CS,ROMK mod,WT yeast gro inh,Diaphorase act,Lmaj promast 1uM
CC[n+]1c(C)sc2c(C)cc(C)cc21,/,69.4,.,/,.,.,.
CC(C)CN(C(=O)c1ccc(=O)n(C)n1)c1nc2ccccc2s1,/,57.0,.,/,.,.,.
Cc1cc(C)c2nc(/N=C(\N)NC(=O)c3ccccc3)nc(C)c2c1,.,/,/,/,/,/,/
O=C(O)CCCC(=O)N1CCCC1,/,.,.,.,.,.,/
CCOC(=O)C1(N(CC)CC)Sc2cc(C)ccc2NC1=O (centres undefined),.,93.8,.,.,.,.,.
Cc1ccc2c(Cl)c(C(=O)Nc3cccnc3)sc2c1,.,.,.,/,.,.,/
C=CC[n+]1c(-c2ccc(OC)c(OC)c2)csc1NNC(=O)Nc1ccccc1,.,100.0,.,/,.,.,.
Cc1ccc2[nH]c3c(c2c1)CCc1cn[nH]c1-3,.,52,70,/,.,.,.
c1ccc(NCC2OCc3ccccc3CO2)cc1,.,.,.,.,.,.,/
C/C(=N\NC(=O)c1sccc1-n1cccc1)c1cccs1,.,.,.,.,.,.,/
CSCCC(NC(=O)c1cccc([N+](=O)[O-])c1)C(=O)O (centres undefined),.,79,.,/,.,.,.
O=S(=O)(c1ccc(Cl)cc1)N1CCN(C2CCN(Cc3ccccc3)CC2)CC1,.,98.9,.,.,.,.,/
CNC(=O)/C=C1\NC(C)(C)Cc2c1ccc1ccccc21,.,54.3,.,/,.,.,.
CCOC(=O)Cn1c2c(c(=N)c3c1CCC3)CCC2,/,.,.,/,.,.,/
CCSC1=N/C(=C\c2cccc(F)c2)C(=O)S1,.,60,.,/,.,.,.
Cc1ccccc1NS(=O)(=O)c1cc(C(=O)NCc2ccco2)ccc1C,/,59.4,.,.,.,.,.
Cc1ccc(C(=O)O/N=C/c2c(Cl)n(C)c3ccccc23)cc1,.,.,.,/,.,.,/
Cc1noc(C)c1COc1ccc(C(=O)NCCc2ccccn2)cc1,.,.,.,.,.,.,/
Cc1cc(Cl)ccc1OCC(=O)NCCOc1nc(N2CCOCC2)nc(N2CCOCC2)n1,.,.,.,.,.,.,/
C(=N\NCc1ccccc1)/c1ccc2ncccc2c1,.,/,/,/,/,/,/
Cc1cc(/C=C(/C#N)c2nc3ccccc3[nH]2)c(C)n1-c1cccc([N+](=O)[O-])c1,/,88,.,.,.,.,.
O=C1COc2ccc(C(=O)COC(=O)CCSc3ccc(Cl)cc3)cc2N1,.,.,.,.,.,.,/
O=C(N1CCCC1)C12CC3CCC(CC(C3)C1)C2,.,.,.,.,.,.,/
CNCc1ccccc1OCC(=O)Nc1ccccc1OC,/,.,.,/,.,.,/
O=C(c1ccc(CSc2nc3ccncc3[nH]2)cc1)N1CCN(c2cccc(Cl)c2)CC1,.,.,.,-3.52,.,.,/
SMILES,Cl transport mod,Lmaj promast,Diaph inh CS,ROMK mod,WT yeast gro inh,Diaphorase act,Lmaj promast 1uM
CCn1cc([N+](=O)[O-])c(C(=O)N2N=C(c3ccc(OC)cc3OC)CC2c2ccccc2O)n1 (centres undefined),.,60.0,.,.,.,.,.
COc1ccc(/C=C2\N=C(c3ccccc3)N(c3ccc(C(=O)O)cc3)C2=O)cc1OC,.,/,/,/,/,/,/
CCN(CC)S(=O)(=O)c1ccc(/C=C/C(=O)OCC#N)cc1,.,.,.,.,.,.,/
CS(=O)(=O)N1N=C(c2ccco2)CC1c1ccc(Cl)cc1 (centres undefined),.,.,.,/,.,.,/
O=C1CN(c2ccc(Cl)cc2)C2(CCCCC2)S1,.,66,.,/,.,.,.
Cc1ccc(NC(=O)O/N=C2\CCCCC2c2ccc([N+](=O)[O-])cc2[N+](=O)[O-])cc1 (centres undefined),.,99,.,/,.,.,.
C/C(=N\NC(=O)c1c[nH]c2ccccc12)c1ccc(C)o1,/,54,.,.,.,.,.
